Data on eight compounds can be found in ChEMBL document CHEMBL2331264, “A nitrophenyl-based prodrug type for colorectal targeting of prednisolone, budesonide and celecoxib” (Bioorg Med Chem Lett, 2013).

Series [1] relates to Clostridium perfringens. Nature of the series: Prodrug activation in Clostridium perfringens assessed as prednisolone release under anaerobic conditions at 50 uM up to 24 hrs by HPLC analysis. The class given is organism-based. Put shortly: (§1)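 C. perfringens grown overnight on brain heart infusion (BHI) agar, then colonies were suspended in BHI broth to OD600 0.9–1.1. Compound incubated in the suspension under anaerobic conditions, pH 7.4, 37 °C, with a no-bacteria BHI control. Aliquots taken at 0, 2, 4, 6 and 24 h and centrifuged at 10,000 rpm for 10 min. Supernatants were stored at −20 °C, then HPLC for prodrug and released parent drug (n = 3).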

Series [2] can be described thus: Stability of the compound in simulated human gastric juices up to 1500 mins by HPLC analysis. Type of series: ADME, Gastric juice. To be noted: 25 h.
The nature of series [3]: Metabolic stability in brain heart infusion medium up to 24 hrs by HPLC analysis. The class given is ADME, tissue-based. An outline of the steps:
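Prodrug was incubated in BHI medium without bacteria under anaerobic conditions at pH 7.4 and 37 °C. Aliquots were taken at 0, 2, 4, 6 and 24 h and centrifuged at 10,000 rpm for 10 min. Supernatants were stored at −20 °C, then analysed by an HPLC method that resolves BHI components from prodrug and activation byproducts; n = 3.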

Series [4] can be described thus: Stability of the compound in simulated human duodenal fluid up to 1500 mins by HPLC analysis. As to conditions: 25 h; call rule not given here. Type of series: ADME.
Series [5] deals with Caco-2. Kind of series: Apparent permeability from apical to basolateral side of human Caco2 cells. The class given is ADME, cell-based. Put shortly: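 Transport measured across the epithelial monolayer. Samples were drawn from the acceptor reservoir at 0, 30, 60 and 120 min, and fresh buffer was added each time to keep the volume constant. The donor solution was sampled at 120 min. Caffeine was run in two wells in the apical-to-basolateral direction as a routine control.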
A general note: Caco-2 monolayers are a common model of the intestinal barrier.

Series [6] relates to Clostridium perfringens. Nature of the series: Prodrug activation in Clostridium perfringens assessed as celecoxib release under anaerobic conditions at 50 uM up to 24 hrs by HPLC analysis. The class given is organism-based. An outline of the steps: as §1

For the compound `C[C@]12C=CC(=O)C=C1CC[C@@H]1[C@@H]2[C@@H](O)C[C@@]2(C)[C@H]1CC[C@]2(O)C(=O)COC(=O)Cc1ccccc1[N+](=O)[O-]`, the Drug metabolism entry in series [1] is given as “Active”. Also, the Stability entry in series [2], in series [3] and in series [4] was “Stable” in each case.
On to `Cc1ccc(-c2cc(C(F)(F)F)nn2-c2ccc(S(=O)(=O)NC(=O)Cc3ccccc3[N+](=O)[O-])cc2)cc1`, for which the Stability result in series [2], in series [3] and in series [4] was “Stable” each time. Besides, the Papp result in series [5] is listed as “permeable”.
`C[C@]12C=CC(=O)C=C1CC[C@@H]1[C@@H]2[C@@H](O)C[C@@]2(C)[C@H]1CC[C@]2(O)C(=O)COC(=O)CCc1ccccc1`: the Drug metabolism result in series [1] is “Not Active”. The Stability entry in series [3] is reported as “Stable”.
Take `Cc1ccc(-c2cc(C(F)(F)F)nn2-c2ccc(S(=O)(=O)NC(=O)CCc3ccccc3)cc2)cc1`: the Drug metabolism result in series [6] is recorded as “Not Active”. Besides, in series [3], the Stability result is “Stable”.
Consider `CCCC1O[C@@H]2C[C@H]3[C@@H]4CCC5=CC(=O)C=C[C@]5(C)[C@H]4[C@@H](O)C[C@]3(C)[C@]2(C(=O)COC(=O)CCc2ccccc2[N+](=O)[O-])O1` (stereo not given in full), for which the Drug metabolism entry in series [1] is listed as “Not Active”. In addition, the Stability result in series [2], in series [3] and in series [4] was “Stable” in each case. Besides, the Papp result in series [5] is reported as “impermeable”.
As for `CCCC1O[C@@H]2C[C@H]3[C@@H]4CCC5=CC(=O)C=C[C@]5(C)[C@H]4[C@@H](O)C[C@]3(C)[C@]2(C(=O)COC(=O)Cc2ccccc2[N+](=O)[O-])O1` (stereo not given in full), the Drug metabolism result in series [1] is on record as “Active”. For the same compound, the Stability result in series [2], in series [3] and in series [4] was “Stable” throughout. Moreover, the Papp result in series [5] is on record as “permeable”.
On to `Cc1ccc(-c2cc(C(F)(F)F)nn2-c2ccc(S(=O)(=O)NC(=O)CCc3ccccc3[N+](=O)[O-])cc2)cc1`, for which the Stability entry in series [2], in series [3] and in series [4] was “Stable” throughout. The Papp entry in series [5] is “permeable”.
With `C[C@]12C=CC(=O)C=C1CC[C@@H]1[C@@H]2[C@@H](O)C[C@@]2(C)[C@H]1CC[C@]2(O)C(=O)COC(=O)CCc1ccccc1[N+](=O)[O-]`, in series [1], the Drug metabolism result was “Active”. The Stability result in series [2], in series [3] and in series [4] was “Stable” each time.
